This is an account of results in ChEMBL document CHEMBL4007473, “Discovery of Potent and Orally Bioavailable GPR40 Full Agonists Bearing Thiophen-2-ylpropanoic Acid Scaffold” (J Med Chem, 2017).

Activity calls are given as the source filed them. The calls are words filed in the database; no cut-off is given here.

The target of data set [1] is T1, Free fatty acid receptor 1 (Homo sapiens, UniProt O14842). Put plainly: Agonist activity at human GPR40 expressed in CHO cells assessed as increase in intracellular Ca2+ flux at 10 uM by Fluo 4-AM dye based assay. In kind it is functional, cell-based. The procedure, abridged: (§1)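 CHO cells stably expressing hGPR40 or hGPR120, seeded and incubated overnight at 37 ℃, 5% CO2. Loaded 90 min with Fluo 4-AM (3 μM) and probenecid (2.5 mM) in HBSS/0.1% BSA, washed, equilibrated 10 min. Ca2+ read as change in 585/525 ratio before and after compound addition; EC50 and Emax fitted from curves, Emax relative to reference agonist 4; mean ± SD, three independent experiments.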

The target in data set [2] is T1, Free fatty acid receptor 1. Put plainly: Agonist activity at human GPR40 expressed in CHO cells assessed as increase in intracellular Ca2+ flux by Fluo 4-AM dye based assay. The format is functional, cell-based. A general note: Calcium flux is commonly read through the fluorescence of an indicator in the cells.
Data set [3] addresses T1, Free fatty acid receptor 1. Briefly: Agonist activity at human GPR40 expressed in CHO cells assessed as increase in intracellular Ca2+ flux by Fluo 4-AM dye based assay relative to 3-(4-((2',6'-dimethylbiphenyl-3-yl)methoxy)phenyl)propanoic acid. In kind it is functional, cell-based. In a few lines: as §1
In data set [4] the target is T2, Free fatty acid receptor 4 (Homo sapiens, UniProt Q5NUL3).
T2 sequence (Q5NUL3 whole entry): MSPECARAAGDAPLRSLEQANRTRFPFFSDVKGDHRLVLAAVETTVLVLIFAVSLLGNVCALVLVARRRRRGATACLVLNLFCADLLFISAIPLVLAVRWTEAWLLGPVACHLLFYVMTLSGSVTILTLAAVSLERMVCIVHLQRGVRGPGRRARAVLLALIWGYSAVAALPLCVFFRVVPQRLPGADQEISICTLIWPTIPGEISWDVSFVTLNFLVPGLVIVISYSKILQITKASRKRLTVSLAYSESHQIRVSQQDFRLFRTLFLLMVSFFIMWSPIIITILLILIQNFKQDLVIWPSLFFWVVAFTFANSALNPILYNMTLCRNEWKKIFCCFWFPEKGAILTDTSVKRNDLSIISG
Briefly: Agonist activity at human GPR120 expressed in CHO cells assessed as increase in intracellular Ca2+ flux by Fluo 4-AM dye based assay. In kind it is functional, cell-based. The procedure, abridged: as §1

The target of data set [5] is T3, Peroxisome proliferator-activated receptor gamma (Homo sapiens, UniProt P37231).
T3 sequence (P37231 whole entry): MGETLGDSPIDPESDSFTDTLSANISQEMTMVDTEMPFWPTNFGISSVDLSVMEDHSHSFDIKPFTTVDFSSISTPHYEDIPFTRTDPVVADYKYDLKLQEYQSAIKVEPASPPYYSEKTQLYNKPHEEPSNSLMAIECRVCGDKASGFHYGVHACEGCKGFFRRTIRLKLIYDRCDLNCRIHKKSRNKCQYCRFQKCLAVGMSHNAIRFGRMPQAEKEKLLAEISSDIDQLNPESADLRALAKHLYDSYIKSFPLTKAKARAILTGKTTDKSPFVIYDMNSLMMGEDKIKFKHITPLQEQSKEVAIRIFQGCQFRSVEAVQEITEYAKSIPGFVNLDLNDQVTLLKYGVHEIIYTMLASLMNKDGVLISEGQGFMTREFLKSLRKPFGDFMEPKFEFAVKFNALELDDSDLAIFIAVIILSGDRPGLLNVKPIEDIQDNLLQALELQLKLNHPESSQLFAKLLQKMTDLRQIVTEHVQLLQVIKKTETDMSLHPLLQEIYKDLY
Put plainly: Agonist activity at PPARgamma (unknown origin) expressed in HEK293T cells by luciferase reporter gene assay. The format is cell-based.

The target in data set [6] is Free fatty acid receptor 1 (Mus musculus) (UniProt Q76JU9). Briefly: Agonist activity at GPR40 in mouse MIN6 cells assessed as increase in 25 mM glucose-stimulated insulin secretion at 10 uM after 1 hr by ELISA. The format is cell-based. The procedure, abridged:
(§2)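 MIN6 cells pre-incubated 2 h at 37 ℃ in KRBH buffer with 0.1% BSA, then stimulated 1 h at 37 ℃ with 2 mM or 25 mM glucose, alone or with test agents. Insulin secreted into supernatant quantified by ELISA; mean ± SD of four independent experiments, compared with DMSO.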
Background: An ELISA detects its analyte on a solid surface through an enzyme-linked reagent.

Data set [7] has as its target T1, Free fatty acid receptor 1. Briefly: Agonist activity at human GPR40 expressed in CHO cells assessed as increase in intracellular Ca2+ flux at 20 uM by Fluo 4-AM dye based assay. The format is functional, cell-based. The procedure, abridged:
as §1

Data set [8] has as its target T1, Free fatty acid receptor 1. Put plainly: Agonist activity at human GPR40 expressed in HEK293T cells transfected with 0.05 ug of GPR40 expression plasmid assessed as increase in intracellular Ca2+ flux by Fluo 4-AM dye based assay. The format is functional, cell-based. The note with it: HEK-293T. The procedure, abridged:
(§3)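 Plasmid titration: HEK293T cells transiently transfected with 5 μg or 0.05 μg hGPR40 expression plasmid, plated on poly-D-lysine and held 24 h. Loaded with Fluo 4-AM (3 μM) and probenecid (2.5 mM) in HBSS/0.1% BSA for 90 min, washed, equilibrated 10 min. Ca2+ response measured as change in 585/525 ratio after compound addition; mean ± SD of three experiments.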

Data set [9] concerns the target T1, Free fatty acid receptor 1. Put plainly: Agonist activity at human GPR40 expressed in HEK293T cells transfected with 5 ug of GPR40 expression plasmid assessed as increase in intracellular Ca2+ flux by Fluo 4-AM dye based assay. Conditions: HEK-293T. In kind it is functional, cell-based. In a few lines:
as §3

Data set [10] can be described thus: Inhibition of hepatobiliary transporter in Sprague-Dawley rat sandwich-cultured rat hepatocytes assessed as decrease in d8-TCA by measuring biliary excretion index at 1 to 25 uM incubated for 15 mins followed by d8-TCA addition measured after 15 mins by LC-MS/MS analysis. Conditions: 0.25 h. In kind it is ADME. In a few lines: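 Sandwich-cultured hepatocytes from male SD rats exposed to compound 15 min in standard HBSS. Cells rinsed and pre-incubated 15 min at 37 ℃ in standard or Ca2+-free HBSS, then incubated 15 min with compound plus 1 µM d8-TCA. Washed with ice-cold PBS; cellular d8-TCA measured by LC-MS/MS. BEI = (A_HBSS – A_Ca-free)/A_HBSS × 100%.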

The test system of the next data set is Mus musculus. Put plainly: Antidiabetic activity in ICR mouse assessed as decrease in blood glucose AUC at 10 mg/kg, po administered 30 mins prior to glucose challenge measured 120 mins post dose by OGTT. The format is functional, organism-based. The procedure, abridged:
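Six-week-old male ICR mice fasted 16 h, n = 10 per group, dosed orally in 0.5% methylcellulose/20% PEG400 (10 or 20 mg/kg). Oral glucose load 2.5 g/kg by gavage 30 min later. Tail-vein glucose read at -30, 0, 30, 60, 90 and 120 min; AUC0-120 min computed and compared with vehicle.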

Data set [11] deals with Free fatty acid receptor 1 (Mus musculus) (UniProt Q76JU9). Put plainly: Agonist activity at GPR40 in mouse MIN6 cells assessed as increase in 25 mM glucose-stimulated insulin secretion at 300 nM after 1 hr by ELISA. In kind it is cell-based. In a few lines: as §2
Chain of Free fatty acid receptor 1 (Mus musculus) (Q76JU9 whole entry): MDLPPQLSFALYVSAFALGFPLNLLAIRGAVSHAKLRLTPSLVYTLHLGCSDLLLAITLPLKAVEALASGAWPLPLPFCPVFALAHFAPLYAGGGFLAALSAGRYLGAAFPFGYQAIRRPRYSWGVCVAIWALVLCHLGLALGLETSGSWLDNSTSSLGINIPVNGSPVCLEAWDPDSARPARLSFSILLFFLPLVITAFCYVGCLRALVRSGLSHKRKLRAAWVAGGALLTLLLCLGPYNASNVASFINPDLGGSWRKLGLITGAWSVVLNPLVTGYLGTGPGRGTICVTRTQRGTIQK

T1 sequence (O14842 whole entry): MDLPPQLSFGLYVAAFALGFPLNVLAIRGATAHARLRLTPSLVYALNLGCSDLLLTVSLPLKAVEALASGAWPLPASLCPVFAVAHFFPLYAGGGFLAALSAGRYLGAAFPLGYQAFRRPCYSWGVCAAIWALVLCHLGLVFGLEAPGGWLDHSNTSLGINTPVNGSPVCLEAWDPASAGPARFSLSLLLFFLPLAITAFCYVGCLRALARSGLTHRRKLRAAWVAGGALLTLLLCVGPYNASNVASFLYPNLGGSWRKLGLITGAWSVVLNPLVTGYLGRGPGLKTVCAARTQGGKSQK

With `CCC(CC(=O)O)c1ccc(OCc2cccc(-c3c(C)cccc3C)c2)s1` (racemic), in [1], the outcome was inactive. A word on the EC50: it is the concentration giving half of the maximal effect. For the molecule `Cc1cccc(C)c1-c1cccc(COc2ccc(C(CC(=O)O)C3CC3)s2)c1` (racemic), the EC50 in data set [2] was 3920 nM. Turning to `CC#CC(CC(=O)O)c1ccc(OCc2cccc(-c3c(C)cccc3C)c2)s1` (racemic), the EC50 in data set [2] amounted to 210 nM. In general, Emax refers to the greatest response seen or fitted, relative to the assay's reference. Regarding `Cc1cccc(C)c1-c1cccc(OCn2cc(CCC(=O)O)nn2)c1`, in data set [3], the Emax came out at 95.6%. Further, the EC50 in data set [2] turned out to be 32200 nM. For the molecule `CCO[C@@H](CC(=O)O)c1ccc(OCc2cccc(-c3c(C)cccc3C)c2)s1`, the EC50 in data set [2] was 40100 nM.

Regarding `O=C(O)CCc1ccc(OCc2cccc(-c3ccncc3Cl)c2)s1`, the EC50 in data set [2] came to 2010 nM. For the molecule `Cc1cccc(C)c1-c1cccc(OCc2ccc(CCC(=O)O)s2)c1`, in data set [3], the Emax was 136%. In addition, the EC50 in data set [2] stood at 2420 nM.

With `CCCC(CC(=O)O)c1ccc(OCc2cccc(-c3c(C)cccc3C)c2)s1` (racemic), in data set [1], the outcome was inactive. Still for that read-out and setting: the entry for `N#Cc1ccccc1-c1cccc(COc2ccc(CCC(=O)O)s2)c1` is “inactive”. Turning to `CCO[C@H](CC(=O)O)c1ccc(OCc2cccc(-c3c(C)cccc3C)c2)s1`, the EC50 in data set [4] was > 10000 nM; in [5], > 10000 nM; in data set [2] it was 50 nM. The outcome in data set [6] was inactive. In data set [3], the Emax was found to be 147%.

Regarding `Cc1cccc(C)c1-c1cccc(COc2cc3sc(CCC(=O)O)cc3s2)c1`, the outcome in data set [7] was inactive. Turning to `Cc1cccc(C)c1-c1cccc(COc2ccc(C(C)CC(=O)O)s2)c1` (racemic), the result in data set [1] was inactive. Still for that read-out and setting: the entry for `COc1ccccc1-c1cccc(COc2ccc(CCC(=O)O)s2)c1` is “inactive”. As to `Cc1cccc(C)c1-c1cccc(COc2ccc(CCC(=O)O)cc2)c1`, the Emax in [3] turned out to be 100%. For the same molecule, the EC50 in data set [2] worked out at 8 nM.

`N#CCc1ccccc1C#Cc1ccc(CCC(=O)O)s1`: the EC50 in data set [2] amounted to 640 nM. Still for that read-out and setting: the figure for `Cc1cccc(C)c1-c1cccc(COc2ccc(CC3SC(=O)NC3=O)s2)c1` (centres undefined) is 82 nM; for `CC#CC(CC(=O)O)c1ccc(OCc2cccc(-c3c(C)cc(OCC4(C)COC4)cc3C)c2)s1` (racemic) it is 450 nM. For `O=C(O)CCc1ccc(OCc2cccc(-c3ccc(C(F)(F)F)cc3)c2)s1`, the result in data set [1] was inactive. The same measure, in the same setting: the same measure for `Cc1cccc(C)c1-c1cccc(COc2ccc(C(CC(=O)O)c3c[nH]nn3)s2)c1` (racemic): “inactive”. Consider `Cc1cccc(C)c1-c1cccc(COc2csc(CCC(=O)O)c2)c1`, for which the Emax in data set [3] came to 135%. Also, the EC50 in data set [2] worked out at 2320 nM.

In the case of `CC#CC(CC(=O)O)c1ccc(OCc2cccc(-c3c(C)cc(OC4CCN(C)CC4)cc3C)c2)s1` (racemic), the result in data set [1] was inactive. Same read-out and setting: the same measure for `O=C(O)CCc1ccc(OCc2cccc(-c3cc(Cl)nc(Cl)c3)c2)s1`: “inactive”.

In the case of `COC(CC(=O)O)c1ccc(OCc2cccc(-c3c(C)cccc3C)c2)s1` (racemic), the EC50 in [2] came to 210 nM. `Cc1cccc(C)c1-c1cccc(COc2ccc(CCC(=O)O)s2)c1`: the EC50 was > 10000 nM in [4], > 10000 nM in data set [5] and 32 nM in [2]. Moreover, the outcome in [6] was inactive. Further, in data set [3], the Emax came out at 140%. `O=C(O)CCc1ccc(OCc2cccc(-c3ccccc3C(F)(F)F)c2)s1`: the concentration for a half-maximal effect (EC50) in data set [2] was determined as 2710 nM. Consider `Cc1cccc(C)c1-c1cccc(COc2cn(CCC(=O)O)nn2)c1`, for which, in [3], the Emax is 97.9%. Moreover, the EC50 in data set [2] was 14800 nM. Consider `CCOC(CC(=O)O)c1ccc(OCc2cccc(-c3c(C)cccc3C)c2)s1` (racemic), for which the EC50 in data set [2] amounted to 57 nM. Still for that read-out and setting: the same measure for `CC#CC(CC(=O)O)c1ccc(OCc2cccc(-c3c(C)cc(OCCCS(C)(=O)=O)cc3C)c2)s1` (racemic): 240 nM; for `Cc1cccc(C)c1-c1cccc(COc2ccc(C(C#N)CC(=O)O)s2)c1` (racemic): 110 nM. In the case of `CC#CC(CC(=O)O)c1ccc(OCc2ccc(CN3CCC4(C=Cc5ccccc54)CC3)cc2)s1` (centres undefined), the outcome in [7] was inactive. Regarding `COc1ccc(F)c(-c2cccc(COc3ccc(CCC(=O)O)s3)c2)c1`, the EC50 in [2] is 580 nM. For the molecule `Cc1cccc(C)c1-c1cccc(COc2ccc([C@H](CC(=O)O)c3ccon3)s2)c1`, the result in data set [1] was inactive. `Cc1cccc(C)c1-c1cccc(OCc2cn(CCC(=O)O)nn2)c1`: the Emax in data set [3] was found to be 79.9%. The EC50 in data set [2] stood at 14700 nM.

Regarding `Cc1cccc(C)c1-c1ccc(COc2ccc(CCC(=O)O)s2)cc1`, the outcome in data set [7] was inactive. Consider `CC/C=C\C/C=C\C/C=C\C/C=C\C/C=C\C/C=C\CCC(=O)O`, for which the outcome in data set [8] and in data set [9] was Active.

Regarding `Cc1cc(OCCCS(C)(=O)=O)cc(C)c1-c1cccc(COc2ccc3c(c2)OC[C@H]3CC(=O)O)c1`, the Activity result in data set [10] is “Not Active”. The result (with Mus musculus; in [6]; in data set [11]; in data set [9]) was Active. Besides, the outcome in [8] was inactive. Take `Cc1cccc(C)c1-c1cccc(COc2cc3sc(C(=O)O)cc3s2)c1`: the result in [7] was inactive.

As to `NC(=O)c1ccccc1-c1cccc(COc2ccc(CCC(=O)O)s2)c1`, in [1], the outcome was inactive. Regarding `CC#C[C@H](CC(=O)O)c1ccc(OCc2cccc(-c3c(C)cc(OCCCS(C)(=O)=O)cc3C)c2)s1`, the EC50 in [2] amounted to 410 nM.
